Experimental data taken from ChEMBL document CHEMBL4396920, “DL5050, a Selective Agonist for the Human Constitutive Androstane Receptor” (ACS Med Chem Lett, 2019).

How the values were obtained:
[1] = molecular target: T1, Nuclear receptor subfamily 1 group I member 3 (Homo sapiens, UniProt Q14994); test: Agonist activity at human CAR transfected in human HepG2 cells cotransfected with CYP2B6 incubated for 23 hrs by luciferase reported gene assay; format: cell-based
T1 sequence (Q14994 whole entry): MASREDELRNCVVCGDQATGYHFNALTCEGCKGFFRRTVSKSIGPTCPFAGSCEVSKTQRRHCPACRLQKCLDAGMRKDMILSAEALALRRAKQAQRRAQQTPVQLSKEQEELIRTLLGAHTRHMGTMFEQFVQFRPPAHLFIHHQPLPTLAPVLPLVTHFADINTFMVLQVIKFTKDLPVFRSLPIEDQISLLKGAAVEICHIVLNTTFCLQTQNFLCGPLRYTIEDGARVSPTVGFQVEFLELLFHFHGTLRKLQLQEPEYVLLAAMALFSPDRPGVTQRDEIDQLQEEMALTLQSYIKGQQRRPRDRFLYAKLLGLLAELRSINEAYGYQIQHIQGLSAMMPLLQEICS
Procedure, shortened: (§1)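 qHTS luciferase reporter assay in a double-stable HepG2-CYP2B6-hCAR line. EC50 and Emax (fold luciferase signal over vehicle/basal) derived by nonlinear regression; Emax/EC50 ratio computed from these. Mean ± SEM of at least three independent experiments in quadruplicate.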

[2] = molecular target: T1, Nuclear receptor subfamily 1 group I member 3; test: Ratio of Emax to EC50 for agonist activity at human CAR transfected in human HepG2 cells cotransfected with CYP2B6 by luciferase reporter gene assay; format: cell-based; procedure, shortened: as §1
[3] = molecular target: T2, Nuclear receptor subfamily 1 group I member 2 (Homo sapiens, UniProt O75469); test: Agonist activity at human PXR transfected in human HepG2 cells cotransfected with CYP3A4 incubated for 23 hrs by luciferase reporter gene assay; format: cell-based
T2 sequence (O75469 whole entry): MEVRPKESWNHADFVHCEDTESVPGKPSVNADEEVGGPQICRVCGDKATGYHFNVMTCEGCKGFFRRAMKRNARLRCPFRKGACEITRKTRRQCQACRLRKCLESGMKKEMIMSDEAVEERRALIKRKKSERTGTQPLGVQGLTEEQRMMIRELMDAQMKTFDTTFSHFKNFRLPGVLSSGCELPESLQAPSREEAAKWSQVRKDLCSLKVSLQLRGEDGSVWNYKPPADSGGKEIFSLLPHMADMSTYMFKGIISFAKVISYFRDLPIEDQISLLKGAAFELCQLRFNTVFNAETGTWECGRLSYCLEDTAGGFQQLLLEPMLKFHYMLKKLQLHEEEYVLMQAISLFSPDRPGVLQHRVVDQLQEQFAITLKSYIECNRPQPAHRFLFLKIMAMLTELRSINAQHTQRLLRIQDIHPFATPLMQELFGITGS

[4] = molecular target: T2, Nuclear receptor subfamily 1 group I member 2; test: Ratio of Emax to EC50 for agonist activity at human PXR transfected in human HepG2 cells cotransfected with CYP3A4 by luciferase reporter gene assay; format: cell-based
[5] = molecular target: T1, Nuclear receptor subfamily 1 group I member 3; test: Agonist activity at human CAR in human primary hepatocytes assessed as increase in CYP2B6 gene expression incubated for 24 hrs by RT-PCR analysis; format: cell-based
Procedure, shortened: (§2)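 Hepatocytes from human liver donor HL-#151, treated with test compound at 0.5, 1 and 5 μM or vehicle; CITCO (0.5–5 μM), PB (1 mM) and RIF (10 μM) as references. CYP2B6 and CYP3A4 mRNA measured by RT-PCR and normalized to vehicle control. Mean ± SD of three independent experiments.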

[6] = molecular target: T2, Nuclear receptor subfamily 1 group I member 2; test: Agonist activity at human PXR in human primary hepatocytes assessed as slight increase in CYP3A4 gene expression at 0.5 to 5 uM incubated for 24 hrs by RT-PCR analysis; format: cell-based; procedure, shortened: as §2
HepG2 [7] = test: Cytotoxicity against human HepG2 cells harbouring CYP2B6-hCAR gene assessed as cell viability at 92 uM incubated for 24 hrs by cell titer-Glo cell viability assay; format: ADME, cell-based; conditions: hepg2, 24 h
[8] = molecular target: T1, Nuclear receptor subfamily 1 group I member 3; test: Agonist activity at human CAR in human primary hepatocytes assessed as slight increase in CYP2B6 level at 0.5 to 5 uM incubated for 72 hrs by Western blot analysis; format: cell-based
Procedure, shortened: (§3)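 Hepatocytes from liver donor #151, given the same treatments as the mRNA study. CYP2B6 and CYP3A4 protein detected by immunoblotting; representative blots.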

HepG2 [9] = test: Cytotoxicity against human HepG2 cells harbouring CYP2B6-hCAR gene assessed as reduction in cell viability at >10 uM incubated for 24 hrs by cell titer-Glo cell viability assay; format: ADME, cell-based; conditions: hepg2, 24 h
[10] = molecular target: T1, Nuclear receptor subfamily 1 group I member 3; test: Agonist activity at human CAR in human primary hepatocytes assessed as increase in CYP2B6 level incubated for 72 hrs by Western blot analysis; format: cell-based; procedure, shortened: as §3
[11] = molecular target: T2, Nuclear receptor subfamily 1 group I member 2; test: Agonist activity at human PXR in human primary hepatocytes assessed as slight increase in CYP3A4 level at 0.5 to 5 uM incubated for 72 hrs by Western blot analysis; format: cell-based; procedure, shortened: as §3
[12] = molecular target: T1, Nuclear receptor subfamily 1 group I member 3; test: Agonist activity at human CAR in human primary hepatocytes assessed as increase in CYP2B6 gene expression at 0.5 to 5 uM incubated for 24 hrs by RT-PCR analysis; format: cell-based; procedure, shortened: as §2
[13] = molecular target: T1, Nuclear receptor subfamily 1 group I member 3; test: Agonist activity at human CAR in human primary hepatocytes assessed as increase in CYP2B6 gene expression at 1 mM incubated for 24 hrs by RT-PCR analysis; format: cell-based; conditions: 1000 µM
Procedure, shortened: (§4)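 Human primary hepatocytes from liver donor HL-#151 were treated with compound at 0.5, 1 or 5 μM, phenobarbital (1 mM), rifampicin (10 μM) or vehicle. CYP2B6 and CYP3A4 mRNA was measured by RT-PCR and normalized against vehicle control. Results are mean ± SD of three independent experiments.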

[14] = molecular target: T2, Nuclear receptor subfamily 1 group I member 2; test: Agonist activity at human PXR in human primary hepatocytes assessed as increase in CYP3A4 gene expression at 1 mM incubated for 24 hrs by RT-PCR analysis; format: cell-based; conditions: 1000 µM; procedure, shortened: as §4

Structure (SMILES) | EC50 ([1]; read-out: EC50) [nM] | Ratio [2] | Activity (HepG2 [9]) | further results
Clc1ccc(-c2nc3occn3c2/C=N/OCc2ccc(Cl)c(Cl)c2)cc1 | 410 | 10 |  | EC50 [3]: 1300 nM; Ratio [4]: 1.3; Activity [5]: Dose-dependent effect; Activity [6]: Active; Activity (HepG2 [7]): Non-Toxic; Activity [8]: Active
Clc1ccc(CO/N=C/c2c(-c3cccc4ccccc34)nc3sccn23)cc1Cl | 940 | 2.3 | Toxic | 
Clc1ccc(CO/N=C/c2c(-c3ccc4ccccc4c3)nc3occn23)c(Cl)c1 | 1500 | 2.3 | Toxic | 
FC(F)(F)c1ccc(CO/N=C/c2c(-c3ccc4ccccc4c3)nc3occn23)cc1 | 470 | 6 |  | EC50 [3]: 2000 nM; Ratio [4]: 0.85; Activity (HepG2 [7]): Non-Toxic
CC(C)(C)c1ccc(-c2nc3sccn3c2/C=N/OCc2ccc(Cl)c(Cl)c2)cc1 | 2400 | 0.83 | Toxic | 
Clc1ccccc1CO/N=C/c1c(-c2ccc3ccccc3c2)nc2occn12 | 1100 | 3.5 | Toxic | 
FC(F)(F)c1ccc(-c2nc3sccn3c2/C=N/OCc2ccc(Cl)c(Cl)c2)cc1 | 880 | 2.6 | Toxic | 
Cc1ccc(-c2nc3sccn3c2/C=N/OCc2ccc(Cl)c(Cl)c2)cc1 | 490 | 5.5 | Toxic | 
Clc1ccc(CO/N=C/c2c(-c3ccc(C4CCCCC4)cc3)nc3sccn23)cc1Cl | > 100000 | < 0.03 | Toxic | 
Clc1ccc(CO/N=C/c2c(-c3ccc4ccccc4c3)nc3sccn23)cc1Cl | 380 | 6.1 | Toxic | 
CC1(C)CCC(C)(C)c2cc(-c3nc4sccn4c3/C=N/OCc3ccc(Cl)c(Cl)c3)ccc21 |  |  | Toxic | EC50 ([1]; hepg2): Not Active; EC50 [3]: 3600 nM; Ratio [4]: 0.64
Clc1ccc(CO/N=C/c2c(-c3ccc4ccccc4c3)nc3occn23)cc1 | 990 | 4.2 | Toxic | 
Clc1ccc(CO/N=C/c2c(-c3ccccc3)nc3sccn23)cc1Cl | 580 | 4 | Toxic | 
COc1ccc(-c2nc3sccn3c2/C=N/OCc2ccc(Cl)c(Cl)c2)cc1 | 490 | 4.9 | Toxic | 
Clc1ccc(CO/N=C/c2c(-c3ccc4ccccc4c3)nc3occn23)cc1Cl | 370 | 10 |  | EC50 [3]: 5900 nM; Ratio [4]: 0.37; Activity [5]: Dose-dependent effect; Activity [6]: Active; Activity [10]: Dose-dependent effect; Activity [11]: Active; Activity (HepG2 [7]): Non-Toxic
Clc1cccc(-c2nc3sccn3c2/C=N/OCc2ccc(Cl)c(Cl)c2)c1 | 1100 | 2.1 | Toxic | 
CC(C)c1ccc(-c2nc3sccn3c2/C=N/OCc2ccc(Cl)c(Cl)c2)cc1 | 590 | 5.1 | Toxic | 
Fc1c(F)c(F)c(CO/N=C/c2c(-c3ccc4ccccc4c3)nc3occn23)c(F)c1F | 1700 | 1.8 | Toxic | 
CC(C)(C)c1ccc(CO/N=C/c2c(-c3ccc4ccccc4c3)nc3occn23)cc1 | 7900 | 0.29 | Toxic | 
Clc1ccc(CO/N=C/c2c(-c3ccc(-c4ccccc4)cc3)nc3sccn23)cc1Cl |  |  | Toxic | EC50 ([1]; hepg2): Not Active; EC50 [3]: 57000 nM; Ratio [4]: 0.06
Clc1ccc(CO/N=C/c2c(-c3ccc(Br)cc3)nc3sccn23)cc1Cl | 480 | 5 | Toxic | 
Fc1ccc(-c2nc3sccn3c2/C=N/OCc2ccc(Cl)c(Cl)c2)cc1 | 670 | 3.9 | Toxic | 
C(=N\OCc1ccccc1)/c1c(-c2ccc3ccccc3c2)nc2occn12 | 840 | 5.2 |  | EC50 [3]: 7300 nM; Ratio [4]: 1; Activity (HepG2 [7]): Non-Toxic
COc1ccc(CO/N=C/c2c(-c3ccc4ccccc4c3)nc3occn23)cc1 | 4400 | 0.75 | Toxic | 
CCc1nc2sccn2c1/C=N/OCc1ccc(Cl)c(Cl)c1 | 2600 | 1.4 | Toxic | 
C(=N\OC1Cc2ccccc2C1)/c1c(-c2ccc3ccccc3c2)nc2occn12 | 980 | 3.8 | Toxic | 
N#Cc1ccc(-c2nc3sccn3c2/C=N/OCc2ccc(Cl)c(Cl)c2)cc1 | 3400 | 0.65 | Toxic | 
C(=N\OCc1ccc(Oc2ccccc2)cc1)/c1c(-c2ccc3ccccc3c2)nc2occn12 |  |  | Toxic | EC50 ([1]; hepg2): Not Active; EC50 [3]: 1100 nM; Ratio [4]: 1.6
Clc1ccc(-c2nc3sccn3c2/C=N/OCc2ccc(Cl)c(Cl)c2)cc1 |  |  | Toxic | EC50 [3]: 990 nM; Activity [12]: Active
CCC1(c2ccccc2)C(=O)NC(=O)NC1=O [PHENOBARBITAL] |  |  |  | Activity [13]: Active; Activity [14]: Active
